# Results reported in ChEMBL document CHEMBL1156144, “Biaryl ethers as novel non-nucleoside reverse transcriptase inhibitors with improved potency against key mutant viruses” (J Med Chem, 2009).
# What was measured:
# [1] = tested on: Human immunodeficiency virus; assay: Antiviral activity against HIV with reverse transcriptase G190S mutant assessed as inhibition of viral replication relative to wild type; assay type: functional
# [2] = tested on: Human immunodeficiency virus; assay: Antiviral activity against HIV with reverse transcriptase K101E/G190A double mutant assessed as inhibition of viral replication relative to wild type; assay type: functional
# [3] = tested on: Human immunodeficiency virus; assay: Antiviral activity against HIV with reverse transcriptase K103N mutant infected in human MT2 cells assessed as inhibition of viral replication measuring p24 level after 3 days in presence of 10% fetal bovine serum; assay type: functional; conditions: Human immunodeficiency virus 1, MT2, Serum, 72 h; read-out: CIC95
# Method in brief: (§1)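 Multiple-cycle replication (Spread) assay in MT2 cells with H9IIIB-background mutant virus. Cells were infected overnight at moi ≈ 0.01 without compound, washed, then cultured 3 days across a range of compound concentrations in medium with 10% FBS. p24 was measured in supernatants. CIC95 is the lowest concentration inhibiting replication by ≥95%, reported as the geometric mean of ≥2 determinations.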
# [4] = tested on: Human immunodeficiency virus; assay: Antiviral activity against HIV with reverse transcriptase Y188L mutant assessed as inhibition of viral replication; assay type: functional, organism-based; conditions: Human immunodeficiency virus 1
# [5] = tested on: Human immunodeficiency virus; assay: Antiviral activity against HIV with reverse transcriptase CNDO mutant assessed as inhibition of viral replication relative to wild type; assay type: functional
# [6] = tested on: Human immunodeficiency virus; assay: Antiviral activity against HIV with reverse transcriptase Y188L mutant assessed as inhibition of viral replication relative to wild type; assay type: functional
# [7] = tested on: Human immunodeficiency virus; assay: Antiviral activity against HIV with reverse transcriptase L100I mutant assessed as inhibition of viral replication relative to wild type; assay type: functional
# [8] = tested on: Human immunodeficiency virus; assay: Antiviral activity against HIV with reverse transcriptase Y181C mutant infected in human MT2 cells assessed as inhibition of viral replication measuring p24 level after 3 days in presence of 10% fetal bovine serum; assay type: functional; conditions: Human immunodeficiency virus 1, MT2, Serum, 72 h; read-out: CIC95; method in brief: as §1
# [9] = tested on: Human immunodeficiency virus; assay: Antiviral activity against HIV with reverse transcriptase L100I mutant assessed as inhibition of viral replication; assay type: functional, organism-based; conditions: Human immunodeficiency virus 1
# [10] = tested on: Human immunodeficiency virus; assay: Antiviral activity against HIV with reverse transcriptase G190A mutant assessed as inhibition of viral replication; assay type: functional, organism-based; conditions: Human immunodeficiency virus 1
# [11] = tested on: Human immunodeficiency virus; assay: Antiviral activity against HIV with reverse transcriptase G190S mutant assessed as inhibition of viral replication; assay type: functional, organism-based; conditions: Human immunodeficiency virus 1
# [12] = tested on: Human immunodeficiency virus; assay: Antiviral activity against HIV with reverse transcriptase K101E/G190A double mutant assessed as inhibition of viral replication; assay type: functional, organism-based; conditions: Human immunodeficiency virus 1
# [13] = tested on: Human immunodeficiency virus; assay: Antiviral activity against HIV with reverse transcriptase K101E/Y181C/G190A mutant assessed as inhibition of viral replication; assay type: functional, organism-based; conditions: Human immunodeficiency virus 1
# [14] = tested on: Human immunodeficiency virus; assay: Antiviral activity against HIV with reverse transcriptase K103N/P225H double mutant assessed as inhibition of viral replication relative to wild type; assay type: functional
# [15] = tested on: Human immunodeficiency virus; assay: Antiviral activity against HIV with reverse transcriptase K103N/Y181C double mutant assessed as inhibition of viral replication relative to wild type; assay type: functional
# [16] = tested on: Human immunodeficiency virus; assay: Antiviral activity against HIV with reverse transcriptase K101E/Y181C/G190A mutant assessed as inhibition of viral replication relative to wild type; assay type: functional
# [17] = tested on: Human immunodeficiency virus; assay: Antiviral activity against HIV with reverse transcriptase MDRC4 mutant assessed as inhibition of viral replication relative to wild type; assay type: functional
# [18] = tested on: Human immunodeficiency virus; assay: Antiviral activity against HIV with reverse transcriptase L100I/K103N double mutant assessed as inhibition of viral replication; assay type: functional, organism-based; conditions: Human immunodeficiency virus 1
# [19] = tested on: Human immunodeficiency virus; assay: Antiviral activity against HIV with reverse transcriptase K103N/G190A double mutant assessed as inhibition of viral replication relative to wild type; assay type: functional
# [20] = tested on: Human immunodeficiency virus; assay: Antiviral activity against HIV with reverse transcriptase V106A/G190A/F227L mutant assessed as inhibition of viral replication relative to wild type; assay type: functional
# [21] = tested on: Human immunodeficiency virus; assay: Antiviral activity against wild type HIV H9-3B infected in human MT2 cells assessed as inhibition of viral replication measuring p24 level after 3 days in presence of 10% fetal bovine serum; assay type: functional; conditions: Human immunodeficiency virus 1, MT2, Serum; read-out: CIC95
# Method in brief: (§2)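 Multiple-cycle spread assay in MT2 cells with wild-type H9IIIB virus. Cells were infected overnight at moi ≈ 0.01 without compound, washed, then cultured 3 days across varying compound concentrations in RPMI 1640 with 10% FBS or 50% NHS. p24 was measured in supernatants. CIC95 is the lowest concentration inhibiting replication ≥95%, as the geometric mean of ≥2 determinations.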
# [22] = tested on: Human immunodeficiency virus; assay: Antiviral activity against HIV with reverse transcriptase Y181C mutant assessed as inhibition of viral replication; assay type: functional, organism-based; conditions: Human immunodeficiency virus 1
# [23] = tested on: Human immunodeficiency virus; assay: Antiviral activity against HIV with reverse transcriptase K103N mutant assessed as inhibition of viral replication relative to wild type; assay type: functional
# [24] = tested on: Human immunodeficiency virus; assay: Antiviral activity against HIV with reverse transcriptase V106A/G190A/F227L mutant assessed as inhibition of viral replication; assay type: functional, organism-based; conditions: Human immunodeficiency virus 1
# [25] = tested on: Human immunodeficiency virus; assay: Antiviral activity against HIV with reverse transcriptase CNDO mutant assessed as inhibition of viral replication; assay type: functional, organism-based; conditions: Human immunodeficiency virus 1
# [26] = tested on: Human immunodeficiency virus; assay: Antiviral activity against HIV with reverse transcriptase K103N/G190A double mutant assessed as inhibition of viral replication; assay type: functional, organism-based; conditions: Human immunodeficiency virus 1
# [27] = tested on: Human immunodeficiency virus; assay: Antiviral activity against HIV with reverse transcriptase K103N/Y181C double mutant infected in human MT2 cells assessed as inhibition of viral replication measuring p24 level after 3 days in presence of 10% fetal bovine serum; assay type: functional; conditions: Human immunodeficiency virus 1, MT2, Serum, 72 h; read-out: CIC95; method in brief: as §1
# [28] = tested on: Human immunodeficiency virus; assay: Antiviral activity against wild type HIV H9-3B infected in human MT2 cells assessed as inhibition of viral replication measuring p24 level after 3 days in presence of 50% normal human serum; assay type: functional; conditions: Human immunodeficiency virus 1, H9-3B, 72 h, read-out: CIC95; method in brief: as §2
# [29] = target: Human immunodeficiency virus type 1 reverse transcriptase (Human immunodeficiency virus 1, UniProt Q72547, K103N); assay: Inhibition of RNA-dependent DNA polymerase activity of recombinant HIV reverse transcriptase K103N mutant assessed as BrdU incorporation by standard ECL assay
# [30] = tested on: Human immunodeficiency virus; assay: Antiviral activity against HIV with reverse transcriptase K103N/P225H double mutant assessed as inhibition of viral replication; assay type: functional, organism-based; conditions: Human immunodeficiency virus 1
# [31] = tested on: Human immunodeficiency virus; assay: Antiviral activity against HIV with reverse transcriptase Y181C/G190A double mutant assessed as inhibition of viral replication; assay type: functional, organism-based; conditions: Human immunodeficiency virus 1
# [32] = tested on: Human immunodeficiency virus; assay: Antiviral activity against HIV with reverse transcriptase K103N/Y181C/G190A mutant assessed as inhibition of viral replication relative to wild type; assay type: functional
# [33] = tested on: Human immunodeficiency virus; assay: Antiviral activity against HIV with reverse transcriptase Y181C mutant assessed as inhibition of viral replication relative to wild type; assay type: functional
# [34] = tested on: Human immunodeficiency virus; assay: Antiviral activity against HIV with reverse transcriptase G190A mutant assessed as inhibition of viral replication relative to wild type; assay type: functional
# [35] = tested on: Human immunodeficiency virus; assay: Antiviral activity against HIV with reverse transcriptase MDRC4 mutant assessed as inhibition of viral replication; assay type: functional, organism-based; conditions: Human immunodeficiency virus 1
# [36] = tested on: Human immunodeficiency virus; assay: Antiviral activity against HIV with reverse transcriptase K103N/Y181C double mutant assessed as inhibition of viral replication; assay type: functional, organism-based; conditions: Human immunodeficiency virus 1
# [37] = Inhibition of RNA-dependent DNA polymerase activity of wild type HIV reverse transcriptase assessed as BrdU incorporation by standard ECL assay; design: species or system Human immunodeficiency virus
# Method in brief: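 Purified recombinant wild-type RT polymerase activity was measured using a 500-nt heteropolymeric RNA template and a biotinylated DNA primer. BrdU incorporation was detected with a ruthenylated anti-BrdU antibody by electrochemiluminescence. Ki is the geometric mean of at least two determinations, each within 25% of the mean.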
# [38] = tested on: Human immunodeficiency virus; assay: Antiviral activity against HIV with reverse transcriptase K103N mutant assessed as inhibition of viral replication; assay type: functional, organism-based; conditions: Human immunodeficiency virus 1
# [39] = tested on: Human immunodeficiency virus; assay: Antiviral activity against HIV with reverse transcriptase K103N/Y181C/G190A mutant assessed as inhibition of viral replication; assay type: functional, organism-based; conditions: Human immunodeficiency virus 1
# [40] = tested on: Human immunodeficiency virus; assay: Antiviral activity against HIV with reverse transcriptase Y181C/G190A double mutant assessed as inhibition of viral replication relative to wild type; assay type: functional
# [41] = tested on: Human immunodeficiency virus; assay: Antiviral activity against HIV with reverse transcriptase L100I/K103N double mutant assessed as inhibition of viral replication relative to wild type; assay type: functional
smiles,measurement,setting,value
N#Cc1cc(Cl)cc(Oc2cc(OCc3n[nH]c4ncccc34)ccc2Cl)c1,fold change (FC),[1],4.36
same,fold change (FC),[2],1.91
same,IC95,[3],15 nM
same,IC50,[4],616 nM
same,fold change (FC),[5],1
same,fold change (FC),[6],560.18
same,fold change (FC),[7],0.64
same,IC95,[8],22 nM
same,IC50,[9],0.7 nM
same,IC50,[10],1.8 nM
same,IC50,[11],4.8 nM
same,IC50,[12],2.1 nM
same,IC50,[13],11.6 nM
same,fold change (FC),[14],3.27
same,fold change (FC),[15],21.45
same,fold change (FC),[16],10.55
same,fold change (FC),[17],4.64
same,IC50,[18],16.5 nM
same,fold change (FC),[19],2.18
same,fold change (FC),[20],>909
same,IC95,[21],10 nM
same,IC50,[22],3.1 nM
same,fold change (FC),[23],1.45
same,IC50,[24],> 1000 nM
same,IC50,[25],1.1 nM
same,IC50,[26],2.4 nM
same,IC95,[27],53 nM
same,IC95,[28],52 nM
same,Ki,[29],0.2 nM
same,IC50,[30],3.6 nM
same,IC50,[31],4.6 nM
same,fold change (FC),[32],28.09
same,fold change (FC),[33],2.82
same,fold change (FC),[34],1.64
same,IC50,[35],5.1 nM
same,IC50,[36],23.6 nM
same,Ki,[37],0.1 nM
same,IC50,[38],1.6 nM
same,IC50,[39],30.9 nM
same,fold change (FC),[40],4.18
same,fold change (FC),[41],15
O=C1Nc2ccc(Cl)cc2[C@@](C#CC2CC2)(C(F)(F)F)O1 [EFAVIRENZ],fold change (FC),[1],229
same,fold change (FC),[2],34.8
same,IC50,[4],124 nM
same,fold change (FC),[5],1
same,fold change (FC),[6],248.6
same,fold change (FC),[7],42
same,IC50,[9],21 nM
same,IC50,[10],3.6 nM
same,IC50,[11],114 nM
same,IC50,[12],17.4 nM
same,IC50,[13],106 nM
same,fold change (FC),[14],306.2
same,fold change (FC),[15],55.6
same,fold change (FC),[16],213
same,fold change (FC),[17],16
same,IC50,[18],> 500 nM
same,fold change (FC),[19],281.4
same,fold change (FC),[20],>454
same,IC50,[22],1.1 nM
same,fold change (FC),[23],33.6
same,IC50,[24],> 500 nM
same,IC50,[25],0.5 nM
same,IC50,[26],141 nM
same,IC50,[30],153 nM
same,IC50,[31],7.7 nM
same,fold change (FC),[32],>454
same,fold change (FC),[33],2.2
same,fold change (FC),[34],7.2
same,IC50,[35],8 nM
same,IC50,[36],27.8 nM
same,IC50,[38],16.8 nM
same,IC50,[39],> 500 nM
same,fold change (FC),[40],15.4
same,fold change (FC),[41],>454
